Measured values of several laboratories.
Target: cAMP-dependent protein kinase catalytic subunit PRKX (PRKX, Homo sapiens, UniProt P51817)
Sequence (P51817 1-358, as in one of the studies): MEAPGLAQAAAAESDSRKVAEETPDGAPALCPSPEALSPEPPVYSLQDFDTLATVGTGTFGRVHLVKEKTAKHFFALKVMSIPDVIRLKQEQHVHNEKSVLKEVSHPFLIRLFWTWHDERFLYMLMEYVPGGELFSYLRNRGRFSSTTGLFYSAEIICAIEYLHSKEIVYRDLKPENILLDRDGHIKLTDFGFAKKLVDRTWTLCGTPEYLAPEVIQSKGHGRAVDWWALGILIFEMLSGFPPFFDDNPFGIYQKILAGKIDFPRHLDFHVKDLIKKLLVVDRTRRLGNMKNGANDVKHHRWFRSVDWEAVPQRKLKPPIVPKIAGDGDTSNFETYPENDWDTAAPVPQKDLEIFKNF

Cn1cncc1[C@@](O)(COc1ccc(C#N)cc1-c1ccc(OC(F)(F)F)cc1)c1ccc(C#N)cc1
remaining binding (cell-free assay, competition with immobilised ligand; 1 µM): 94%

Cn1cc(-c2cccc(N3CCc4c(sc5c4CC(C)(C)C5)C3=O)c2CO)cc(Nc2ccncn2)c1=O
inhibition (enzyme activity, inhibitor; 1 µM): 1%

CC(C)(C)c1cc(C=C(C#N)C#N)cc(Br)c1O
remaining activity (enzyme activity, inhibitor; 0.5 µM): 102%

Nc1ncc(-c2nc(N3CCOCC3)nc(N3CCOCC3)n2)c(C(F)F)n1
remaining binding (binding, competition with immobilised ligand; 10 µM): 90%

O=c1[nH]c2ccccc2n1C1CCN(Cc2ccc(-c3[nH]c4cc5ncnc5cc4nc3-c3ccccc3)cc2)CC1
remaining signal (cell-free assay; 0.5 µM): 101%

COc1cc(Nc2ncc(F)c(Nc3ccc4c(n3)NC(=O)C(C)(C)O4)n2)cc(OC)c1OC
inhibition (binding; 10 µM): 0%

Cc1nn(C)cc1-c1nc2c(N3CCN(Cc4ccc(Cl)cc4)CC3)c(Cl)cnc2[nH]1
remaining binding (binding, competition with immobilised ligand; 1 µM): 18%

COc1ncccc1-c1cnn2ccc(N3CCN(C(=O)OC(C)C)CC3)nc12
remaining binding (binding, competition with immobilised ligand; 1 µM): 100%

Cn1cc(-c2cc(F)cc(N3CCn4c(cc5c4CCCC5)C3=O)c2CO)cc(Nc2ccc(N3CCN(C4COC4)CC3)cn2)c1=O
inhibition (enzyme activity, inhibitor; 0.1 µM): 17%
